This is an account of results in PMC8177101 (Chemical research in toxicology, 2020).

The subject of data set [1] is HapMap lymphoblastoid cell lines. The data set is described as follows: Micronuclei. The format is cell-based, human. Conditions: then 96 h in fresh media, averaged over all cell lines. The procedure, abridged:
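Ten GSTT1-negative and 8 GSTT1-positive lymphoblastoid lines were grown in RPMI 1640 with 15% heat-inactivated FBS at 37 °C, 5% CO2, passage <10. Cells were seeded at 0.5 million per 4 ml and rested 24 h. They were exposed to 0, 5 or 10 μM test compound for 6 h in triplicate, pelleted, then held 96 h in fresh medium. Micronuclei were scored with the Litron kit by flow cytometry.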

The test system is the same in data set [2]. In words: Apoptosis, Annexin V / PI flow cytometry. Format: cell-based, human. Conditions: 0, 5 or 10 μM DEB, 24 h, 18 cell lines; Anova p < 0.001. (In general: In flow cytometry, cells or beads pass a laser one at a time.)
Data set [3] is described as follows: CellTiter Glo cytotoxicity. Format: cell-based. Conditions: human. The procedure, abridged:
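Human HapMap lymphoblastoid lines grown in RPMI 1640 with 15% heat-inactivated FBS at 37 °C, 5% CO2, low passage (<10). Preliminary cytotoxicity dose-response to the test compound (a diepoxide) read by CellTiter Glo as cellular ATP level; IC50 taken from the dose-response curves.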
On the technique in general: ATP-based viability assays read luminescence as a measure of living cells.

For data set [4] the following is noted: ref [10], [11]; cited from earlier work.

For the molecule `C1OC1C1CO1` (centres unmarked) [DEB, 1,2,3,4-diepoxybutane], the “fold increase of mean percent of MN positive cells” value in data set [1] (5 μM DEB 6 h) amounted to 1.8 fold; in data set [1] (10 μM DEB 6 h), 2.4 fold. In addition, in data set [2], the “percentage of Annexin V-labeled cells” value is “increase in the percentage of Annexin V-labeled cells”. Besides, the IC50 (commonly the concentration at which inhibition is half-maximal) in data set [3] lay in the range of 2 to 6 µM. For the same molecule, the “mutagenic potency as compared to BD-derived monoepoxides” value in data set [4] is given as “up to 200 fold”.
